Measurements reported in ChEMBL document CHEMBL1671803, “Synthesis and evaluation of 11C-labeled imidazo[2,1-b]benzothiazoles (IBTs) as PET tracers for imaging β-amyloid plaques in Alzheimer's disease” (J Med Chem, 2011).
Calls of active or inactive are those of the source. No cut-off for these calls is given here.

Experiments:
[1] = target: T1, Amyloid-beta precursor protein (Homo sapiens, UniProt P05067); assay: Displacement of [3H]PiB from human amyloid beta (1-42) at 100 nM after 180 mins by liquid scintillation counter
[2] = target: T1, Amyloid-beta precursor protein; assay: Displacement of [3H]PiB from human amyloid beta (1-40) at 100 nM after 180 mins by liquid scintillation counter
[3] = Drug uptake in Balb-C mouse brain assessed as compound remaining at 4-6 MBq after 30 mins by gamma counting; type: ADME, tissue-based; details: read-out: Drug uptake
Procedure, shortened: (§1)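 Normal Balb-C mice received an iv [11C]-labeled tracer. HPLC analysis of blood and brain homogenates was done at 10 and 30 min post-injection to give percent intact tracer (n=3).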

[4] = Drug uptake in Balb-C mouse blood assessed as compound remaining after 10 mins at 4-6 MBq by gamma counting; type: ADME, tissue-based; details: read-out: Drug uptake; procedure, shortened: as §1
Brain [5] = assay: Drug uptake in Balb-C mouse brain at 4-6 MBq after 5 mins by gamma counting; type: ADME, tissue-based; details: in vivo
Procedure, shortened: (§2)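 Normal male Balb-C mice were given an iv [11C]-labeled compound. Brain uptake was measured as %ID/g at 5 and 30 min post-injection (n=5). Clearance is expressed as the 5 min/30 min %ID/g ratio.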

[6] = Drug uptake in Balb-C mouse blood assessed as compound remaining at 4-6 MBq after 30 mins by gamma counting; type: ADME, tissue-based; details: read-out: Drug uptake; procedure, shortened: as §1
[7] = Drug uptake in Balb-C mouse brain assessed as compound remaining at 4-6 MBq after 10 mins by gamma counting; type: ADME, tissue-based; details: read-out: Drug uptake; procedure, shortened: as §1
Brain [8] = assay: Drug uptake in Balb-C mouse brain at 4-6 MBq by gamma counting; details: in vivo
Brain [9] = assay: Drug uptake in Balb-C mouse brain at 4-6 MBq after 30 mins by gamma counting; type: ADME, tissue-based; details: in vivo, 0.5 h; procedure, shortened: as §2
[10] = Octanol-phosphate buffered saline partition coefficient, log P of the compound at pH 7.4; type: physicochemical
Mus musculus [11] = assay: Binding affinity to amyloid beta in iv dosed telencephalon region in APP/PS1 transgenic C57BL6/J mouse alzheimer's disease model after 5 to 30 mins by micro PET examination relative to control; type: functional, organism-based
Procedure, shortened: (§3)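 APP/PS1 (ARTE10) homozygous female mice, 22 months old, with age- and gender-matched C57BL6/J female controls (two each). A single tail-vein bolus of [11C]5 mixed with [3H]1a (7.2 MBq) was given. Readouts were telencephalon/cerebellum ratios from three sources: μPET/CT coregistered to an MRI template (summed 20-30 min), dual-label digital autoradiography of 12 μm sections, and regional biodistribution, all at 30 min p.i.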

Mus musculus [12] = assay: Binding affinity to amyloid beta in telencephalon region in APP/PS1 transgenic C57BL6/J mouse alzheimer's disease model at 50.2 MBq, iv after 5 to 30 mins by MRI examination relative to control; type: functional, organism-based; details: 50.2 M, tested as the 11C-labelled form; procedure, shortened: as §3
Mus musculus [13] = assay: Binding affinity to amyloid beta in telencephalon region in APP/PS1 transgenic C57BL6/J mouse alzheimer's disease model at 50.2 MBq, iv after 5 to 30 mins by micro PET examination relative to control; type: functional, organism-based; details: 50.2 M, tested as the 11C-labelled form; procedure, shortened: as §3
Mus musculus [14] = assay: Binding affinity to amyloid beta in cerebellum region in APP/PS1 transgenic C57BL6/J mouse alzheimer's disease model at 50.2 MBq, iv after 5 to 30 mins by micro PET examination relative to control; type: functional, organism-based; details: 50.2 M, tested as the 11C-labelled form; procedure, shortened: as §3
Mus musculus [15] = assay: Binding affinity to amyloid beta in cerebellum region in APP/PS1 transgenic C57BL6/J mouse alzheimer's disease model at 50.2 MBq, iv after 5 to 30 mins by autoradiography analysis relative to control; type: functional, organism-based; details: 50.2 M, tested as the 11C-labelled form; procedure, shortened: as §3
Mus musculus [16] = assay: Binding affinity to amyloid beta in cerebellum region in APP/PS1 transgenic C57BL6/J mouse alzheimer's disease model at 50.2 MBq, iv after 5 to 30 mins by MRI examination relative to control; type: functional, organism-based; details: 50.2 M, tested as the 11C-labelled form; procedure, shortened: as §3
Mus musculus [17] = assay: Binding affinity to amyloid beta in telencephalon region in iv dosed APP/PS1 transgenic C57BL6/J mouse alzheimer's disease model after 5 to 30 mins by autoradiography analysis relative to control; type: functional, organism-based; procedure, shortened: as §3
Mus musculus [18] = assay: Binding affinity to amyloid beta in telencephalon region in APP/PS1 transgenic C57BL6/J mouse alzheimer's disease model at 50.2 MBq, iv after 5 to 30 mins by autoradiography analysis relative to control; type: functional, organism-based; details: 50.2 M, tested as the 11C-labelled form; procedure, shortened: as §3
Brain [19] = assay: Ratio of drug uptake in Balb-C mouse brain after 5 mins to drug uptake in Balb-C mouse brain after 30 mins; type: ADME, tissue-based; details: in vivo; procedure, shortened: as §2
[20] = tested as the 11C-labelled form

T1 sequence (P05067 whole entry): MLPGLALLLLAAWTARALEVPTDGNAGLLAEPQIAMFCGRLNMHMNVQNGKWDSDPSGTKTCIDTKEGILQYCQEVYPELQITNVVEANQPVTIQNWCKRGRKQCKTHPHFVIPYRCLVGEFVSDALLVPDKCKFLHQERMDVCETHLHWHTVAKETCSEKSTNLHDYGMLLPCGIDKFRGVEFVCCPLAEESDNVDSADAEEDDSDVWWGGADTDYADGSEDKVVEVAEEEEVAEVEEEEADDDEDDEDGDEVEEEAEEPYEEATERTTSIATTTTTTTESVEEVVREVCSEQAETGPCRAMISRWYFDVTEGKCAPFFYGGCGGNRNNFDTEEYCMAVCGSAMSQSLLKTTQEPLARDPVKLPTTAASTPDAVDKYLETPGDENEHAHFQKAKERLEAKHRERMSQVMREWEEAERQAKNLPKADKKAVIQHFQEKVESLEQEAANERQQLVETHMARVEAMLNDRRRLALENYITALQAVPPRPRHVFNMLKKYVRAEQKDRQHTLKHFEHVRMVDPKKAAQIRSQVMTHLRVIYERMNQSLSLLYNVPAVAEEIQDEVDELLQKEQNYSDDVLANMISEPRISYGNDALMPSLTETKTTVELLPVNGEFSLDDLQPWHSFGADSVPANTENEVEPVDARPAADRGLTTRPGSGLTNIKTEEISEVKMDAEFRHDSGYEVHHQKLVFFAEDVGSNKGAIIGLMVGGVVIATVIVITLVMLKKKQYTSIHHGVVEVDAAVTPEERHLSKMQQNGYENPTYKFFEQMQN

| inhibition [1] [%] | inhibition [2] [%] | Drug uptake (Brain [8]) [% ID/g] | Drug uptake (Brain [9]) [% ID/g] | logD [10] | SMILES | also measured |
| --- | --- | --- | --- | --- | --- | --- |
| 91 | 79 | – | – | – | CCN(CC)c1ccc(-c2cn3c(n2)sc2cc(O)ccc23)cc1 | – |
| 73 | 46 | 1.9 | 0.7 | 1.2 | CNc1ccc(-c2cn3c(n2)sc2cc(O)ccc23)cc1 | – |
| 48 | 48 | – | – | – | Nc1ccc(-c2cn3c(n2)sc2cc(O)ccc23)cc1 | – |
| 91 | 91 | – | – | – | Oc1ccc2c(c1)sc1nc(-c3ccc(N4CCCC4)cc3)cn12 | – |
| 82 | 91 | 1.9 | 0.7 | 1.9 | COc1ccc2c(c1)sc1nc(-c3ccc(N4CCCC4)cc3)cn12 | – |
| 86 | 85 | – | – | – | CN(C)c1ccc(-c2cn3c(n2)sc2cc(O)ccc23)cc1 | – |

The next lines start with the compound.

| SMILES | inhibition [1] [%] | inhibition [2] [%] | Drug uptake (Brain [8]) [% ID/g] | Drug uptake (Brain [9]) [% ID/g] | logD [10] | also measured |
| --- | --- | --- | --- | --- | --- | --- |
| COc1ccc2c(c1)sc1nc(-c3ccc(NC(C)=O)cc3)cn12 | 64 | 44 | – | – | – | – |
| COc1ccc2c(c1)sc1nc(-c3ccc(N[11CH3])cc3)cn12 | – | – | – | – | – | remaining at 0.5 h [3]: 91%; remaining at 10 min [4]: 15%; Drug uptake (Brain [5]): Active; remaining at 0.5 h [6]: 7%; remaining at 10 min [7]: 95% |
| COc1ccc2c(c1)sc1nc(-c3ccc(N)cc3)cn12 | 74 | 57 | – | – | – | – |
| CNc1ccc(-c2cn3c(n2)sc2cc(OC)ccc23)cc1 | 97 | 95 | – | 0.7 | 1.7 | Ki [1]: 5.8 nM; Activity (Mus musculus [11]; [20]): Active; Activity (Mus musculus [12]): Active; Activity (Mus musculus [13]): Active; Activity (Mus musculus [14]): inactive; Activity (Mus musculus [15]): inactive; Activity (Mus musculus [16]): inactive; Activity (Mus musculus [17]; [20]): Active; Ki [2]: 3.5 nM; Activity (Mus musculus [18]): Active; Ratio (Brain [19]): 9.1 |
| CCN(CC)c1ccc(-c2cn3c(n2)sc2cc(OC)ccc23)cc1 | 91 | 79 | 1.9 | 0.7 | 2.2 | – |
| COc1ccc2c(c1)sc1nc(-c3ccc(N(C)C)cc3)cn12 | 91 | 89 | 1.9 | 0.7 | 1.9 | – |
| CNc1ccc(-c2nc3ccc(O)cc3s2)cc1 | 83 | 88 | – | – | – | Activity (Mus musculus [11]; tested as the 3H-labelled form): Active; Activity (Mus musculus [17]; tested as the 3H-labelled form): Active |
